Data from the M2OR odorant receptor database.

molecular target: T1, Or1m1 (Mus musculus) (UniProt Q8VFM9); details: stereoisomer not certain
T1 sequence (whole entry): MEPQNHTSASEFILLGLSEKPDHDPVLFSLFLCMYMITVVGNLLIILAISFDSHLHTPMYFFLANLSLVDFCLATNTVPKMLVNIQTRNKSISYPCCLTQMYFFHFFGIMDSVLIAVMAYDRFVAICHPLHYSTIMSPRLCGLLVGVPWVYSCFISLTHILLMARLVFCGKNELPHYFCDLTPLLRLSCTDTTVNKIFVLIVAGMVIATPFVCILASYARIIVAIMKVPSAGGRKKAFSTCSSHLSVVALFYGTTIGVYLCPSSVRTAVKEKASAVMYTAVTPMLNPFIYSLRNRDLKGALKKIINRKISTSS
In short: (§1)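 Each entry records the cell line, G-protein, co-transfected protein and tags used. Methods varied with the source, often transient luciferase assays in mammalian cell lines. A receptor–molecule pair is called responsive (active) if the original authors judged its signal statistically different from baseline and non-responsive (inactive) otherwise.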

Structure (SMILES)	odorant receptor agonist call
CCc1ncc(C)nc1CC	inactive
COc1cnccn1	inactive
COc1nccnc1C(C)C	inactive
CCC(C)c1nccnc1OC (configuration not stated)	inactive
CCc1nccnc1CC	inactive

molecular target: T2, Or2c1 (Mus musculus) (UniProt P23275); details: stereoisomer not certain
T2 sequence (whole entry): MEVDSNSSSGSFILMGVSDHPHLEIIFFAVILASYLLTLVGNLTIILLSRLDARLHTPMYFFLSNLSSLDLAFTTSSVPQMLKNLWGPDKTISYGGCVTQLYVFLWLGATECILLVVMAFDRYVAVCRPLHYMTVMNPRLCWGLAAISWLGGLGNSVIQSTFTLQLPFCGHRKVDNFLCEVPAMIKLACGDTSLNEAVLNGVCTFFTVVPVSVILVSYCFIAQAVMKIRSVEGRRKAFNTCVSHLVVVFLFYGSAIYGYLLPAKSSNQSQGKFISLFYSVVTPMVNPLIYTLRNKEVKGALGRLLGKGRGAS
In short: as §1

Structure (SMILES)	odorant receptor agonist call
CCCCCCC(=O)[O-].[H+]	inactive
CCCCOC(=O)C(C)OC(=O)CCC (configuration not stated)	inactive
CCCCCO	inactive
CCC(C(=O)O)c1ccccc1 (configuration not stated)	inactive
O=c1ccc2ccccc2o1	inactive

molecular target: T3, Or5an6 (Mus musculus) (UniProt Q8VFV4); details: stereoisomer not certain
T3 sequence (whole entry): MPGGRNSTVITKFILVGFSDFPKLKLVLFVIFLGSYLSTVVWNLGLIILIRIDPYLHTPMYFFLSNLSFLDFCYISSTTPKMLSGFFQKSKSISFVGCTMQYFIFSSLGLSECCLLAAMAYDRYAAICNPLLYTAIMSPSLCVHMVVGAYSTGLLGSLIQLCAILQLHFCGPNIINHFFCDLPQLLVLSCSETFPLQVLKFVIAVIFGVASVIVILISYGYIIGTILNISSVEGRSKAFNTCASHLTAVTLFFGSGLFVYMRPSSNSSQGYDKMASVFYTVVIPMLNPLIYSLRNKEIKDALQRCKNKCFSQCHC
In short: as §1

Structure (SMILES)	odorant receptor agonist call
O=C1CCCCCCCCCC1	inactive
O=C1CCCC=CCCCCCCCCCC1	active
O=C1C=CCCCCCCCCCCCCO1	active
CC1C(C)(C)C2=C(C(=O)CCC2)C1(C)C (configuration not stated)	inactive
CCCCCCCC(=O)CCCCCCC	active
O=C1CCCCCC=CCCCCCCCCO1	active
CCCCCCCCCCCCCC(C)=O	active
O=C1CCCCCCCCCCCCCC1	active
O=C1CCCCCCCCC1	active
CCC(=O)OCC(C)(C)OC(C)C1CCCC(C)(C)C1 (configuration not stated)	active
CC1CCCCCCCCCCCC(=O)C1 (configuration not stated)	active
CC1CC=CCCCCCCCCC(=O)C1 (configuration not stated)	active
O=C1CCCCCCC=CCCCCCCC1	active

molecular target: T4, Or5ar1 (Mus musculus) (UniProt Q8VGS3); details: stereoisomer not certain
T4 sequence (whole entry): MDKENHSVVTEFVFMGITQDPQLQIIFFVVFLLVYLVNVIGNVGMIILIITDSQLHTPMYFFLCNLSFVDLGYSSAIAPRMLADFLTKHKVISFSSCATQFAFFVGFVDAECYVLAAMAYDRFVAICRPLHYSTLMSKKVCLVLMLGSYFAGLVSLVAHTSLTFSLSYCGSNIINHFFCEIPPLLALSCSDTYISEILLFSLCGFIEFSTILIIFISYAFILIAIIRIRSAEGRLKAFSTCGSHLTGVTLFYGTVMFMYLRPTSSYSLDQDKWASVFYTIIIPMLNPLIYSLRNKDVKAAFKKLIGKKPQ
In short: as §1

Structure (SMILES)	odorant receptor agonist call
CCCCCCC(=O)[O-].[H+]	inactive
CCc1ncc(C)nc1CC	inactive
COc1cnccn1	inactive
CCCCOC(=O)C(C)OC(=O)CCC (configuration not stated)	inactive
COc1nccnc1C(C)C	inactive
CCCCCO	inactive
CCC(C)c1nccnc1OC (configuration not stated)	inactive
CCc1nccnc1CC	inactive
CCC(C(=O)O)c1ccccc1 (configuration not stated)	inactive
O=c1ccc2ccccc2o1	inactive

molecular target: T5, Or5k16 (Mus musculus) (UniProt Q7TS48); details: stereoisomer not certain
T5 sequence (whole entry): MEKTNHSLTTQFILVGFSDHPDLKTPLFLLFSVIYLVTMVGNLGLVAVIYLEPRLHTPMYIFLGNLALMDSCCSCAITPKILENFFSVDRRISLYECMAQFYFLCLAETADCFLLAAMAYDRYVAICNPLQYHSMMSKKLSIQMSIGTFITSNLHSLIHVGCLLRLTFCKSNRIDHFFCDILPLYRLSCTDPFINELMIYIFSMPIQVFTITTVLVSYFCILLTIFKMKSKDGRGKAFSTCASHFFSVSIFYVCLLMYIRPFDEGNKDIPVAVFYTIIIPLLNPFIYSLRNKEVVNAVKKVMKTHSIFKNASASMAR
In short: as §1

Structure (SMILES)	odorant receptor agonist call
CCc1nccnc1C(C)=O	inactive
Cc1cnccn1	inactive
COC1=C(C)OC(C)C1=O (configuration not stated)	inactive
CCc1ncc(C)nc1CC	inactive
CC(=O)c1nccnc1C	inactive
COc1cnccn1	inactive
Cc1nccnc1C	inactive
CC1CCc2nccnc21 (configuration not stated)	inactive
CCc1nccnc1C	inactive
COc1nccnc1C(C)C	inactive
CCC(C)c1nccnc1OC (configuration not stated)	inactive
Cc1cncc(C)n1	inactive
C=Cc1cnccn1	inactive
Cc1cnc(C)cn1	inactive
COc1nccnc1CC(C)C	inactive
CCc1nccnc1CC	inactive
CCc1cnc(C)c(C)n1	active
CCc1nccnc1OC	inactive
CC(=O)c1cnccn1	inactive
